{"data": "Published values pooled from the literature", "target": "AP2-associated protein kinase 1 (AAK1, Homo sapiens, UniProt Q2M2I8)", "note": "Compare with care: the assays were run in different laboratories."}
{"Structure (SMILES)": "C[C@@H]1CCN(c2nccc(-c3cnn4ncccc34)n2)C1", "effect on": "binding", "concentration": "1 µM", "remaining binding [%]": 71}
{"Structure (SMILES)": "O=C(NCc1ncc(C(F)(F)F)cc1Cl)c1ccc2c(c1)C1(CCS(=O)(=O)CC1)[C@H](C1CC1)N2S(=O)(=O)c1ccc(F)cc1", "effect on": "binding", "concentration": "1 µM", "remaining binding [%]": 99}
{"Structure (SMILES)": "CC1CCCN1c1nccc(-c2cnn3ncccc23)n1 (stereo not shown)", "effect on": "binding", "concentration": "1 µM", "remaining binding [%]": 100}
{"Structure (SMILES)": "Nc1ncc2c(n1)-c1c([nH]c3ccc(C#CC4CC4)cc13)CCCC2", "effect on": "binding", "technique": "competition with immobilised ligand", "concentration": "1 µM", "remaining binding [%]": 92}
{"Structure (SMILES)": "CN(c1nccc(-c2cnn3ncccc23)n1)C1CC1", "effect on": "binding", "concentration": "1 µM", "remaining binding [%]": 100}
{"Structure (SMILES)": "O=C(Nc1cccnn1)N1CC(C/C=C/c2cncc(Oc3ccc(C(F)(F)F)cn3)n2)C1", "effect on": "cell-free assay", "technique": "competition with immobilised ligand", "concentration": "1 µM", "remaining binding [%]": 100}
{"Structure (SMILES)": "Cc1cnn2ncc(-c3ccnc(N(C)C)n3)c2c1", "effect on": "binding", "concentration": "1 µM", "remaining binding [%]": 91}
{"Structure (SMILES)": "CN(C(=O)c1ccccc1)c1cc(N(C)c2ccc3c(c2)CCc2ccc(C(=O)NCCN4CCOCC4)cc2C3=O)ccc1F", "effect on": "binding", "concentration": "1 µM", "remaining binding [%]": 100}
{"Structure (SMILES)": "Cc1cnc(Nc2ccc(C(=O)N3CCC(N4CCCC4)CC3)cc2)nc1-c1cc2ccccc2s1", "effect on": "binding", "technique": "competition with immobilised ligand", "concentration": "1 µM", "remaining binding [%]": 22}
{"Structure (SMILES)": "O=c1nc(-c2ccccn2)sc2ccccc12", "effect on": "binding", "concentration": "1 µM", "remaining binding [%]": 100}
{"Structure (SMILES)": "CN(C)c1nccc(-c2cnc3ncccn23)n1", "effect on": "binding", "concentration": "1 µM", "remaining binding [%]": 88}
{"Structure (SMILES)": "COc1cnc(Nc2cccc(S(N)(=O)=O)c2)nc1N1CCN(c2ccccc2)CC1", "effect on": "binding", "technique": "competition with immobilised ligand", "concentration": "1 µM", "remaining binding [%]": 73}
{"Structure (SMILES)": "C[C@@H](c1ccc(-n2cnc3c(N)ncnc32)cc1)N1CCc2nn(C)c(Cc3ccccc3)c2C1=O", "effect on": "binding", "technique": "competition with immobilised ligand", "concentration": "0.1 µM", "remaining binding [%]": 98}
{"Structure (SMILES)": "CCc1ccccc1C(=O)Nc1n[nH]c2c(C)c(F)c(C3C(C#N)=C(C)N(C)C(C)=C3C#N)cc12", "effect on": "binding", "concentration": "1 µM", "remaining binding [%]": 81}
{"Structure (SMILES)": "O=C(Nc1c[nH]nc1C(=O)NC1CCNCC1)c1cc(F)cc(F)c1", "effect on": "binding", "technique": "competition with immobilised ligand", "concentration": "1 µM", "remaining binding [%]": 100}
{"Structure (SMILES)": "C=CC(=O)N1CCC(C(=O)NCC(=O)N2CCN(c3nc(-c4cnc(N)nc4C(F)F)nc(N4CCOCC4)n3)CC2)CC1", "effect on": "binding", "technique": "competition with immobilised ligand", "concentration": "1 µM", "remaining binding [%]": 100}
{"Structure (SMILES)": "O=C(NCCCN1CCOCC1)c1ccc(Nc2nccc(-c3cc4ccccc4s3)n2)cc1", "effect on": "binding", "technique": "competition with immobilised ligand", "concentration": "1 µM", "remaining binding [%]": 27}
{"Structure (SMILES)": "N[C@@H]1CCN(c2nccc(-c3cnn4ncccc34)n2)C1", "effect on": "binding", "concentration": "1 µM", "remaining binding [%]": 73}
{"Structure (SMILES)": "CCN1CCN(Cc2ccc(C(=O)Nc3ccc(C)c(Oc4ccc5c(c4)CC(=O)N5)c3)cc2C(F)(F)F)CC1", "effect on": "binding", "technique": "competition with immobilised ligand", "concentration": "1 µM", "remaining binding [%]": 100}
{"Structure (SMILES)": "Cc1nccc(COC(=O)N2C[C@@H]3[C@@H](CNC(=O)c4ccc5[nH]nnc5c4)[C@@H]3C2)n1", "effect on": "binding", "concentration": "1 µM", "remaining binding [%]": 100}
{"Structure (SMILES)": "CN(CCCC(F)(F)F)c1nccc(-c2cnn3ncccc23)n1", "effect on": "binding", "concentration": "1 µM", "remaining binding [%]": 100}
{"Structure (SMILES)": "O=C(NCCCN1CCOCC1)c1ccc(Nc2ncc(Cl)c(-c3ccc(Cl)s3)n2)cc1", "effect on": "binding", "technique": "competition with immobilised ligand", "concentration": "1 µM", "remaining binding [%]": 35}
